Reference: ChEMBL document CHEMBL2385057 (Bioorg Med Chem Lett, 2013)

System: not listed separately
Assay: Half life in human liver microsomes
Format: ADME, Microsome
Settings: not given

Which half-life does the source give for `COc1ccc(C2=Nc3c(C(C)(C)C)nn(CCCO)c3C(=O)NC2)cc1-c1ccc(F)cc1F` here?
The half-life was 2 h.

Which half-life does the source give for `COc1ccc(C2=Nc3c(C(C)(C)C)nn(CCCO)c3C(=O)NC2)cc1-c1ccccc1F` here?
Its half-life is 0.8 h.

For `COc1ccccc1-c1cc(C2=Nc3c(C(C)(C)C)nn(CCCO)c3C(=O)NC2)ccc1OC`, which half-life is on record?
The half-life was 1.37 h.

Which half-life does the source give for `COc1ccc(OC)c(-c2cc(C3=Nc4c(C(C)(C)C)nn(CCCO)c4C(=O)NC3)ccc2OC)c1` here?
Its half-life is 1.02 h.

For `COc1ccc(-c2cc(C3=Nc4c(C(C)(C)C)nn(CCCO)c4C(=O)NC3)ccc2OC)c(OC)c1`, which half-life is on record?
Its half-life is 2 h.

With `COc1ccc(C2=Nc3c(C(C)(C)C)nn(CCCO)c3C(=O)NC2)cc1-c1ccc(C(=O)O)cc1` as the compound, how does the half-life read?
The half-life was 2 h.

With `COc1ccc(-c2cc(C3=Nc4c(C(C)(C)C)nn(CCCO)c4C(=O)NC3)ccc2OC)cn1` as the compound, how does the half-life read?
Its half-life is 2 h.

Which half-life does the source give for `COc1ccc(C2=Nc3c(C(C)(C)C)nn(CCCO)c3C(=O)NC2)cc1-c1cnn(C)c1` here?
Its half-life is 2 h.

Which half-life does the source give for `COc1ccc(C2=Nc3c(C(C)(C)C)nn(CCCO)c3C(=O)NC2)cc1-c1cnc(N(C)C)cc1C` here?
The half-life was 0.7 h.

For `COc1ncc(-c2cc(C3=Nc4c(C(C)(C)C)nn(CCCO)c4C(=O)NC3)ccc2OC)c(OC)n1`, which half-life is on record?
Its half-life is 2 h.

System: not listed separately
Assay: Volume of distribution at steady state in Sprague-Dawley rat at 1 mg/kg, iv and 10 mg/kg, po
Format: ADME, organism-based
Settings: in vivo, read-out: Vdss
How it was run: (§1)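 Male Sprague–Dawley rats, two animals per route. Dosing was either intravenous at 1 mg/kg or oral at 10 mg/kg. Pharmacokinetic parameters were derived from these dosings.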

With `CCC(CC)c1nn(CCO)c2c1N=C(c1ccc(-n3ccnc3C)cc1)CNC2=O` as the compound, how does the Vd read?
The Vd was 1.1 L/kg.

With `COc1ccc(C2=Nc3c(C(C)(C)C)nn(CCCO)c3C(=O)NC2)cc1-c1cnn(C)c1` as the compound, how does the Vd read?
Its Vd is 2 L/kg.

System: not listed separately
Assay: Oral bioavailability in Sprague-Dawley rat at 10 mg/kg
Format: ADME, organism-based
Settings: in vivo
How it was run: as §1

For `CCC(CC)c1nn(CCO)c2c1N=C(c1ccc(-n3ccnc3C)cc1)CNC2=O`, which bioavailability is on record?
The bioavailability was 75%.

For `COc1ccc(C2=Nc3c(C(C)(C)C)nn(CCCO)c3C(=O)NC2)cc1-c1cnn(C)c1`, which bioavailability is on record?
The bioavailability was 31%.

System: not listed separately
Assay: AUC in Sprague-Dawley rat at 10 mg/kg, po
Format: ADME, organism-based
Set-up: dose 10 mg/kg, route oral
Settings: plasma
How it was run: as §1

Which AUC does the source give for `CCC(CC)c1nn(CCO)c2c1N=C(c1ccc(-n3ccnc3C)cc1)CNC2=O` here?
Its AUC is 1660 ng·h/mL.

With `COc1ccc(C2=Nc3c(C(C)(C)C)nn(CCCO)c3C(=O)NC2)cc1-c1cnn(C)c1` as the compound, how does the AUC read?
Its AUC is 1160 ng·h/mL.

Target: cGMP-dependent 3',5'-cyclic phosphodiesterase (Homo sapiens, UniProt O00408)
Sequence (O00408 whole entry, the tested form may be a part): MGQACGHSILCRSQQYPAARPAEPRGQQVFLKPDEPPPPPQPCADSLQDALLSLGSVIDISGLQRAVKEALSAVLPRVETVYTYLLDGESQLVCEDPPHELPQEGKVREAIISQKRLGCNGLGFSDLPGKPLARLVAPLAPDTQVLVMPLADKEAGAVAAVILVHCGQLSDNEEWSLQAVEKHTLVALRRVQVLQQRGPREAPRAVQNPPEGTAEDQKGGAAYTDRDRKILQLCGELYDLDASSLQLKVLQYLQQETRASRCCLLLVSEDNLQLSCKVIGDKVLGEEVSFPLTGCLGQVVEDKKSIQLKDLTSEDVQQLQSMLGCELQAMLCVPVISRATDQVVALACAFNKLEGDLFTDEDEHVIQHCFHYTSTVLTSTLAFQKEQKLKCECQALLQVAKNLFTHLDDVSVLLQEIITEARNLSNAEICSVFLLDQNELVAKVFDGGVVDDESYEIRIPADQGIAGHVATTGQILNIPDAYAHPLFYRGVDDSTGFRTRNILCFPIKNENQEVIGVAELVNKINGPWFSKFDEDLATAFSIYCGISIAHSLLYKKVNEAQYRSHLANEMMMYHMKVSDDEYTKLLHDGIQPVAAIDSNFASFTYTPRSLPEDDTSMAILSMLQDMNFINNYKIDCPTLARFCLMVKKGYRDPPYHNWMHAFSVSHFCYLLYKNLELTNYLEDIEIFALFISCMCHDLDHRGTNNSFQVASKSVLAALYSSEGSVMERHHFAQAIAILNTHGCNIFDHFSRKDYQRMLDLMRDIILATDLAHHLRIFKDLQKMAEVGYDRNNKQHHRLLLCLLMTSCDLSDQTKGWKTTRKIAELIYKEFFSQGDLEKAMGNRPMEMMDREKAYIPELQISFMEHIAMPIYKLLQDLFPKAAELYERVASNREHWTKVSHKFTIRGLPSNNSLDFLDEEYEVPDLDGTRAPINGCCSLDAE
Assay: Inhibition of PDE2 catalytic domain (unknown origin)
Settings: not given

For `COc1ccc(C2=Nc3c(C(C)(C)C)nn(CCCO)c3C(=O)NC2)cc1-c1ccc(F)cc1F`, which IC50 is on record?
Its IC50 is 483 nM.

Which IC50 does the source give for `COc1ccc(C2=Nc3c(C(C)(C)C)nn(CCCO)c3C(=O)NC2)cc1-c1ccccc1F` here?
The IC50 was 586 nM.

Which IC50 does the source give for `COc1ccccc1-c1cc(C2=Nc3c(C(C)(C)C)nn(CCCO)c3C(=O)NC2)ccc1OC` here?
The IC50 was 156 nM.

With `COc1ccc(OC)c(-c2cc(C3=Nc4c(C(C)(C)C)nn(CCCO)c4C(=O)NC3)ccc2OC)c1` as the compound, how does the IC50 read?
The IC50 was 46 nM.

With `COc1ccc(-c2cc(C3=Nc4c(C(C)(C)C)nn(CCCO)c4C(=O)NC3)ccc2OC)c(OC)c1` as the compound, how does the IC50 read?
Its IC50 is 14 nM.

For `COc1ccc(C2=Nc3c(C(C)(C)C)nn(CCCO)c3C(=O)NC2)cc1-c1ccc(C(=O)O)cc1`, which IC50 is on record?
The IC50 was 40 nM.

For `COc1ccc(-c2cc(C3=Nc4c(C(C)(C)C)nn(CCCO)c4C(=O)NC3)ccc2OC)cn1`, which IC50 is on record?
Its IC50 is 70 nM.

Which IC50 does the source give for `COc1ccc(C2=Nc3c(C(C)(C)C)nn(CCCO)c3C(=O)NC2)cc1-c1cnn(C)c1` here?
Its IC50 is 36 nM.

Which IC50 does the source give for `COc1ccc(C2=Nc3c(C(C)(C)C)nn(CCCO)c3C(=O)NC2)cc1-c1cnc(N(C)C)cc1C` here?
The IC50 was 18 nM.

With `COc1ncc(-c2cc(C3=Nc4c(C(C)(C)C)nn(CCCO)c4C(=O)NC3)ccc2OC)c(OC)n1` as the compound, how does the IC50 read?
Its IC50 is 7 nM.

System: Rattus norvegicus
Assay: Analgesic activity in medial meniscal transection rat osteoarthritis pain model assessed as inhibition of change in hind paw weight distribution at 10 mg/kg, sc administered on day 28 post medial meniscal transection surgery measured after 3 hrs relative to vehicle-treated control
Format: functional
Settings: route subcutaneous
How it was run: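 The rats were assessed for hind paw weight distribution. On day 28 after surgery they received a single subcutaneous dose of compound or vehicle and were reassessed 1 and 3 h post dose. N = 6 rats per group, data as mean ± SEM. Significance was tested by one-way ANOVA with Dunnett's test against vehicle at the same time point, P < 0.05.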

Which inhibition in vivo at 10 mg/kg does the source give for `CS(=O)(=O)c1ccc(C2=C(c3ccccc3)C(=O)OC2)cc1` [ROFECOXIB] here?
Its inhibition in vivo at 10 mg/kg is 100%.

System: Rattus norvegicus
Assay: Analgesic activity in medial meniscal transection rat osteoarthritis pain model assessed as inhibition of change in hind paw weight distribution at 10 mg/kg, po administered on day 28 post medial meniscal transection surgery measured after 3 hrs relative to vehicle-treated control
Format: functional
Settings: not given

With `CS(=O)(=O)c1ccc(C2=C(c3ccccc3)C(=O)OC2)cc1` [ROFECOXIB] as the compound, how does the inhibition in vivo at 10 mg/kg read?
The inhibition in vivo at 10 mg/kg was 79%.

Target: 3',5'-cyclic-AMP phosphodiesterase 4B (Homo sapiens, UniProt Q07343)
Sequence (Q07343 whole entry, the tested form may be a part): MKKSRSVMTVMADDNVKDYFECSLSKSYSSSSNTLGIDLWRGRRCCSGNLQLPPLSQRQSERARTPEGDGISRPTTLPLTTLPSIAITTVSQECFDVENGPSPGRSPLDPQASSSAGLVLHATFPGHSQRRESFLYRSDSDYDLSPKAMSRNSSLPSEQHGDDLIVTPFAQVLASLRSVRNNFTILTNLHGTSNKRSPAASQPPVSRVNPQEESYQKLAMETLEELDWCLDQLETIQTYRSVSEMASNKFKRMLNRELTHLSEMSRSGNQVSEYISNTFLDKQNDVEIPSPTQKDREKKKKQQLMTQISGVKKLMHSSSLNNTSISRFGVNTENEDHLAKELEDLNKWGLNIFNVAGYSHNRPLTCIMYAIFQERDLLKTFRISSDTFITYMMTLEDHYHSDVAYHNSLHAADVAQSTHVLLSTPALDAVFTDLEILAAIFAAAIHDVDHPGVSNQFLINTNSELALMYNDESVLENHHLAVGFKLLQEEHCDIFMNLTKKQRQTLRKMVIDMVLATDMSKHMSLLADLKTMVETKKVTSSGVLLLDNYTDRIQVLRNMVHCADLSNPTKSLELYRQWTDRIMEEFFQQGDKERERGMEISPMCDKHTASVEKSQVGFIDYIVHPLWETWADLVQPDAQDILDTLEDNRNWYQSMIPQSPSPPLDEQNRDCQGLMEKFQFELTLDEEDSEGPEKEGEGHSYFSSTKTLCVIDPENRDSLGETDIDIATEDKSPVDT
Assay: Inhibition of PDE4B catalytic domain (unknown origin)
Settings: not given
How it was run: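 Each IC50 is the mean of at least two independent determinations. Each curve had 10 half-log dilutions, centred near the 50% inhibition level, with each point run in duplicate.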

With `COc1ccc(C2=Nc3c(C(C)(C)C)nn(CCCO)c3C(=O)NC2)cc1-c1ccc(F)cc1F` as the compound, how does the IC50 read?
The IC50 was 100000 nM.

With `COc1ccc(C2=Nc3c(C(C)(C)C)nn(CCCO)c3C(=O)NC2)cc1-c1ccccc1F` as the compound, how does the IC50 read?
The IC50 was 8160 nM.

With `COc1ccccc1-c1cc(C2=Nc3c(C(C)(C)C)nn(CCCO)c3C(=O)NC2)ccc1OC` as the compound, how does the IC50 read?
Its IC50 is 2070 nM.

Which IC50 does the source give for `COc1ccc(OC)c(-c2cc(C3=Nc4c(C(C)(C)C)nn(CCCO)c4C(=O)NC3)ccc2OC)c1` here?
The IC50 was 8110 nM.

Which IC50 does the source give for `COc1ccc(-c2cc(C3=Nc4c(C(C)(C)C)nn(CCCO)c4C(=O)NC3)ccc2OC)c(OC)c1` here?
Its IC50 is 100000 nM.

With `COc1ccc(C2=Nc3c(C(C)(C)C)nn(CCCO)c3C(=O)NC2)cc1-c1ccc(C(=O)O)cc1` as the compound, how does the IC50 read?
The IC50 was 27000 nM.

For `COc1ccc(-c2cc(C3=Nc4c(C(C)(C)C)nn(CCCO)c4C(=O)NC3)ccc2OC)cn1`, which IC50 is on record?
The IC50 was 6190 nM.

Which IC50 does the source give for `COc1ccc(C2=Nc3c(C(C)(C)C)nn(CCCO)c3C(=O)NC2)cc1-c1cnn(C)c1` here?
The IC50 was 6740 nM.

Which IC50 does the source give for `COc1ccc(C2=Nc3c(C(C)(C)C)nn(CCCO)c3C(=O)NC2)cc1-c1cnc(N(C)C)cc1C` here?
Its IC50 is 5660 nM.

With `COc1ncc(-c2cc(C3=Nc4c(C(C)(C)C)nn(CCCO)c4C(=O)NC3)ccc2OC)c(OC)n1` as the compound, how does the IC50 read?
The IC50 was 1920 nM.

System: not listed separately
Assay: Clearance in Sprague-Dawley rat at 1 mg/kg, iv and 10 mg/kg, po
Format: ADME, organism-based
Settings: in vivo
How it was run: as §1

With `CCC(CC)c1nn(CCO)c2c1N=C(c1ccc(-n3ccnc3C)cc1)CNC2=O` as the compound, how does the clearance read?
The clearance was 70 mL/min/kg.

For `COc1ccc(C2=Nc3c(C(C)(C)C)nn(CCCO)c3C(=O)NC2)cc1-c1cnn(C)c1`, which clearance is on record?
Its clearance is 43 mL/min/kg.

System: not listed separately
Assay: Tmax in Sprague-Dawley rat at 10 mg/kg, po
Format: ADME, organism-based
Set-up: dose 10 mg/kg, route oral
Settings: in vivo
How it was run: as §1

With `CCC(CC)c1nn(CCO)c2c1N=C(c1ccc(-n3ccnc3C)cc1)CNC2=O` as the compound, how does the Tmax read?
The Tmax was 2.25 h.

With `COc1ccc(C2=Nc3c(C(C)(C)C)nn(CCCO)c3C(=O)NC2)cc1-c1cnn(C)c1` as the compound, how does the Tmax read?
The Tmax was 0.5 h.

System: not listed separately
Assay: Half life in Sprague-Dawley rat at 1 mg/kg, iv
Format: ADME, organism-based
Set-up: dose 1 mg/kg, route intravenous
Settings: in vivo
How it was run: as §1

Which half-life does the source give for `CCC(CC)c1nn(CCO)c2c1N=C(c1ccc(-n3ccnc3C)cc1)CNC2=O` here?
The half-life was 0.53 h.

With `COc1ccc(C2=Nc3c(C(C)(C)C)nn(CCCO)c3C(=O)NC2)cc1-c1cnn(C)c1` as the compound, how does the half-life read?
The half-life was 0.73 h.
